Laboratory results from ChEMBL document CHEMBL3227977, “L-Chlorozotocin” (J Med Chem, 1979).

Experiments:
Mus musculus = assay: Toxicity in ip dosed CDF1 mouse; type: organism-based; conditions: in vivo
In short: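 Single-dose LD10 was found in concurrent toxicity controls using normal (non-tumor-bearing) mice, run alongside the L1210 survival experiment, with drug in physiological saline given ip.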

L1210 [1] = assay: Antineoplastic activity against mouse L1210 cells allografted in CDF1 mouse assessed as median day of death at 24 mg/kg, ip administered on day 1 post-tumor cell implantation (reference value: 8 days); type: functional; conditions: route intraperitoneal
In short: (§1)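 Male CDF1 mice were inoculated ip with 10⁵ L1210 cells. Drug in physiological saline was given ip as a single dose on day 1 postimplant, at the maximum non-toxic dose relative to the concurrent LD10. There were 10 mice per test group and 30 in the control group, followed for 60 days. Median day of death counted dying mice only. Increase in life span excluded survivors.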

L1210 [2] = assay: Antineoplastic activity against mouse L1210 cells allografted in CDF1 mouse assessed as dose causing 50% 60-day host survival at 24 mg/kg, ip administered on day 1 post-tumor cell implantation; type: functional; conditions: route intraperitoneal; in short: as §1
L1210 [3] = assay: Antineoplastic activity against mouse L1210 cells allografted in CDF1 mouse assessed as increase in host life span at 24 mg/kg, ip administered on day 1 post-tumor cell implantation; type: functional; conditions: route intraperitoneal; in short: as §1
[4] = Therapeutic index, ratio of ED50 for antineoplastic activity against mouse L1210 cells allografted in CDF1 mouse to LD10 for CDF1 mouse; conditions: read-out: TI
In short: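 The therapeutic index is the fraction of the single-dose LD10 that gave 50% 60-day survival: ED50 divided by LD10. ED50 came from log-dose probit-survival plots in L1210-bearing male CDF1 mice (10⁵ cells ip, single ip dose in saline on day 1). LD10 came from concurrent toxicity controls.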

L1210 [5] = assay: Antineoplastic activity against mouse L1210 cells allografted in CDF1 mouse assessed as tumor growth inhibition at 24 mg/kg, ip administered on day 1 post-tumor cell implantation; type: functional; conditions: route intraperitoneal

| SMILES | LD10 (Mus musculus) | Time (L1210 [1]) | ED50 (L1210 [2]) | Activity (L1210 [3]) | selectivity ratio [4] | LCK (L1210 [5]) |
| --- | --- | --- | --- | --- | --- | --- |
| O=NN(CCCl)C(=O)N[C@H]1C(O)O[C@H](CO)[C@@H](O)[C@@H]1O (some centres not stated) [CHLOROZOTOCIN] | 30 mg/kg | 13 days | 21 mg/kg | 62% | 0.7 | >=6 |
| O=NN(CCCl)C(=O)N[C@@H]1C(O)O[C@@H](CO)[C@H](O)[C@H]1O (some centres not stated) | 33 mg/kg | 15 days | 21 mg/kg | 87% | 0.64 | >=6 |
